Assay results: ChEMBL document CHEMBL4673214, “Synthesis and antibacterial bioactivities of cationic deacetyl linezolid amphiphiles” (Eur J Med Chem, 2018)

Experiments:
[1] = test system: Staphylococcus aureus; experiment: Antibacterial activity against Staphylococcus aureus ATCC 29213 assessed as reduction in bacterial growth incubated for 16 to 20 hrs by CLSI-based broth microdilution method; assay type: functional; conditions: time 16-20 hrs
How it was run: (§1)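 Broth microdilution following CLSI, in cation-adjusted Mueller-Hinton broth. Inoculum from a 4-6 h culture (~10^8 CFU/mL), diluted to ~10^6 CFU/mL. Water stocks were serially diluted in MHB (256 to 0.5 µg/mL) and mixed 1:1 with the inoculum. Plates ran 16-20 h at 37 °C. MIC was read visually. Each concentration was tested in duplicate, and the experiment was repeated at least twice.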

[2] = test system: Klebsiella pneumoniae; experiment: Antibacterial activity against carbapenem-resistant Klebsiella pneumoniae clinical isolate 3 assessed as reduction in bacterial growth incubated for 16 to 20 hrs by CLSI-based broth microdilution method; assay type: functional; conditions: time 16-20 hrs
How it was run: (§2)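 Clinical isolates tested by broth microdilution in cation-adjusted Mueller-Hinton broth. Cultures grown 4-6 h (~10^8 CFU/mL) were diluted to ~10^6 CFU/mL and mixed 1:1 with compound serial dilutions made from 256 down to 0.5 µg/mL (pre-mixing). Plates held at 37 °C for 16-20 h, then read for growth. Each concentration run in duplicate, whole experiment at least twice.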

[3] = test system: Enterobacteriaceae; experiment: Antibacterial activity against NDM1 producing carbapenem-resistant Enterobacteriaceae clinical isolate 2 assessed as reduction in bacterial growth incubated for 16 to 20 hrs by CLSI-based broth microdilution method; assay type: functional; conditions: time 16-20 hrs; how it was run: as §2
[4] = test system: Staphylococcus aureus; experiment: Antibacterial activity against methicillin-resistant Staphylococcus aureus clinical isolate 5 assessed as reduction in bacterial growth incubated for 16 to 20 hrs by CLSI-based broth microdilution method; assay type: functional; conditions: time 16-20 hrs; how it was run: as §2
[5] = test system: Enterobacteriaceae; experiment: Antibacterial activity against NDM1 producing carbapenem-resistant Enterobacteriaceae clinical isolate 9 assessed as reduction in bacterial growth incubated for 16 to 20 hrs by CLSI-based broth microdilution method; assay type: functional; conditions: time 16-20 hrs; how it was run: as §2
[6] = test system: Staphylococcus aureus; experiment: Antibacterial activity against methicillin-resistant Staphylococcus aureus clinical isolate 9 assessed as reduction in bacterial growth incubated for 16 to 20 hrs by CLSI-based broth microdilution method; assay type: functional; conditions: time 16-20 hrs; how it was run: as §2
[7] = test system: Enterobacteriaceae; experiment: Antibacterial activity against NDM1 producing carbapenem-resistant Enterobacteriaceae clinical isolate 1 assessed as reduction in bacterial growth incubated for 16 to 20 hrs by CLSI-based broth microdilution method; assay type: functional; conditions: time 16-20 hrs; how it was run: as §2
[8] = test system: Klebsiella pneumoniae; experiment: Antibacterial activity against carbapenem-resistant Klebsiella pneumoniae clinical isolate 2 assessed as reduction in bacterial growth incubated for 16 to 20 hrs by CLSI-based broth microdilution method; assay type: functional; conditions: time 16-20 hrs; how it was run: as §2
[9] = test system: Klebsiella pneumoniae; experiment: Antibacterial activity against carbapenem-resistant Klebsiella pneumoniae clinical isolate 10 assessed as reduction in bacterial growth incubated for 16 to 20 hrs by CLSI-based broth microdilution method; assay type: functional; conditions: time 16-20 hrs; how it was run: as §2
[10] = test system: Enterobacteriaceae; experiment: Antibacterial activity against NDM1 producing carbapenem-resistant Enterobacteriaceae clinical isolate 7 assessed as reduction in bacterial growth incubated for 16 to 20 hrs by CLSI-based broth microdilution method; assay type: functional; conditions: time 16-20 hrs; how it was run: as §2
[11] = test system: Klebsiella pneumoniae; experiment: Antibacterial activity against carbapenem-resistant Klebsiella pneumoniae clinical isolate 6 assessed as reduction in bacterial growth incubated for 16 to 20 hrs by CLSI-based broth microdilution method; assay type: functional; conditions: time 16-20 hrs; how it was run: as §2
[12] = test system: Klebsiella pneumoniae; experiment: Antibacterial activity against carbapenem-resistant Klebsiella pneumoniae clinical isolate 8 assessed as reduction in bacterial growth incubated for 16 to 20 hrs by CLSI-based broth microdilution method; assay type: functional; conditions: time 16-20 hrs; how it was run: as §2
[13] = test system: Staphylococcus aureus; experiment: Antibacterial activity against methicillin-resistant Staphylococcus aureus clinical isolate 3 assessed as reduction in bacterial growth incubated for 16 to 20 hrs by CLSI-based broth microdilution method; assay type: functional; conditions: time 16-20 hrs; how it was run: as §2
[14] = test system: Enterobacteriaceae; experiment: Antibacterial activity against NDM1 producing carbapenem-resistant Enterobacteriaceae clinical isolate 6 assessed as reduction in bacterial growth incubated for 16 to 20 hrs by CLSI-based broth microdilution method; assay type: functional; conditions: time 16-20 hrs; how it was run: as §2
[15] = test system: Enterobacteriaceae; experiment: Antibacterial activity against NDM1 producing carbapenem-resistant Enterobacteriaceae clinical isolate 8 assessed as reduction in bacterial growth incubated for 16 to 20 hrs by CLSI-based broth microdilution method; assay type: functional; conditions: time 16-20 hrs; how it was run: as §2
[16] = test system: Klebsiella pneumoniae; experiment: Antibacterial activity against carbapenem-resistant Klebsiella pneumoniae clinical isolate 9 assessed as reduction in bacterial growth incubated for 16 to 20 hrs by CLSI-based broth microdilution method; assay type: functional; conditions: time 16-20 hrs; how it was run: as §2
[17] = test system: Enterobacteriaceae; experiment: Antibacterial activity against NDM1 producing carbapenem-resistant Enterobacteriaceae clinical isolate 10 assessed as reduction in bacterial growth incubated for 16 to 20 hrs by CLSI-based broth microdilution method; assay type: functional; conditions: time 16-20 hrs; how it was run: as §2
[18] = test system: Enterococcus faecalis; experiment: Antibacterial activity against Enterococcus faecalis ATCC 29212 assessed as reduction in bacterial growth incubated 16 to 20 hrs by CLSI-based broth microdilution method; assay type: functional; conditions: time 16-20 hrs; how it was run: as §1
[19] = test system: Enterobacteriaceae; experiment: Antibacterial activity against NDM1 producing carbapenem-resistant Enterobacteriaceae clinical isolate 3 assessed as reduction in bacterial growth incubated for 16 to 20 hrs by CLSI-based broth microdilution method; assay type: functional; conditions: time 16-20 hrs; how it was run: as §2
[20] = test system: Staphylococcus aureus; experiment: Antibacterial activity against methicillin-resistant Staphylococcus aureus clinical isolate 1 assessed as reduction in bacterial growth incubated for 16 to 20 hrs by CLSI-based broth microdilution method; assay type: functional; conditions: time 16-20 hrs; how it was run: as §2
[21] = test system: Klebsiella pneumoniae; experiment: Antibacterial activity against carbapenem-resistant Klebsiella pneumoniae clinical isolate 1 assessed as reduction in bacterial growth incubated for 16 to 20 hrs by CLSI-based broth microdilution method; assay type: functional; conditions: time 16-20 hrs; how it was run: as §2
[22] = test system: Escherichia coli; experiment: Antibacterial activity against Escherichia coli ATCC 25922 assessed as reduction in bacterial growth incubated 16 to 20 hrs by CLSI-based broth microdilution method; assay type: functional; conditions: time 16-20 hrs; how it was run: as §1
[23] = test system: Staphylococcus aureus; experiment: Antibacterial activity against methicillin-resistant Staphylococcus aureus clinical isolate 2 assessed as reduction in bacterial growth incubated for 16 to 20 hrs by CLSI-based broth microdilution method; assay type: functional; conditions: time 16-20 hrs; how it was run: as §2
[24] = test system: Klebsiella pneumoniae; experiment: Antibacterial activity against carbapenem-resistant Klebsiella pneumoniae clinical isolate 5 assessed as reduction in bacterial growth incubated for 16 to 20 hrs by CLSI-based broth microdilution method; assay type: functional; conditions: time 16-20 hrs; how it was run: as §2
[25] = test system: Klebsiella pneumoniae; experiment: Antibacterial activity against carbapenem-resistant Klebsiella pneumoniae clinical isolate 4 assessed as reduction in bacterial growth incubated for 16 to 20 hrs by CLSI-based broth microdilution method; assay type: functional; conditions: time 16-20 hrs; how it was run: as §2
[26] = test system: Staphylococcus aureus; experiment: Antibacterial activity against methicillin-resistant Staphylococcus aureus clinical isolate 8 assessed as reduction in bacterial growth incubated for 16 to 20 hrs by CLSI-based broth microdilution method; assay type: functional; conditions: time 16-20 hrs; how it was run: as §2
[27] = Solubility of the compound in water at room temperature; assay type: physicochemical; conditions: buffer
[28] = test system: Enterobacteriaceae; experiment: Antibacterial activity against NDM1 producing carbapenem-resistant Enterobacteriaceae clinical isolate 5 assessed as reduction in bacterial growth incubated for 16 to 20 hrs by CLSI-based broth microdilution method; assay type: functional; conditions: time 16-20 hrs; how it was run: as §2
[29] = test system: Klebsiella pneumoniae; experiment: Antibacterial activity against carbapenem-resistant Klebsiella pneumoniae clinical isolate 7 assessed as reduction in bacterial growth incubated for 16 to 20 hrs by CLSI-based broth microdilution method; assay type: functional; conditions: time 16-20 hrs; how it was run: as §2
[30] = test system: Staphylococcus aureus; experiment: Antibacterial activity against methicillin-resistant Staphylococcus aureus clinical isolate 7 assessed as reduction in bacterial growth incubated for 16 to 20 hrs by CLSI-based broth microdilution method; assay type: functional; conditions: time 16-20 hrs; how it was run: as §2
[31] = test system: Salmonella enterica; experiment: Antibacterial activity against Salmonella enterica ATCC 8387 assessed as reduction in bacterial growth incubated for 16 to 20 hrs by CLSI-based broth microdilution method; assay type: functional; conditions: time 16-20 hrs; how it was run: as §1
[32] = test system: Staphylococcus aureus; experiment: Antibacterial activity against methicillin-resistant Staphylococcus aureus clinical isolate 4 assessed as reduction in bacterial growth incubated for 16 to 20 hrs by CLSI-based broth microdilution method; assay type: functional; conditions: time 16-20 hrs; how it was run: as §2
[33] = test system: Staphylococcus aureus; experiment: Antibacterial activity against methicillin-resistant Staphylococcus aureus clinical isolate 10 assessed as reduction in bacterial growth incubated for 16 to 20 hrs by CLSI-based broth microdilution method; assay type: functional; conditions: time 16-20 hrs; how it was run: as §2
[34] = test system: Enterobacteriaceae; experiment: Antibacterial activity against NDM1 producing carbapenem-resistant Enterobacteriaceae clinical isolate 4 assessed as reduction in bacterial growth incubated for 16 to 20 hrs by CLSI-based broth microdilution method; assay type: functional; conditions: time 16-20 hrs; how it was run: as §2
[35] = test system: Staphylococcus aureus; experiment: Antibacterial activity against methicillin-resistant Staphylococcus aureus clinical isolate 6 assessed as reduction in bacterial growth incubated for 16 to 20 hrs by CLSI-based broth microdilution method; assay type: functional; conditions: time 16-20 hrs; how it was run: as §2

CCCCCCCCCCCN(C[C@H]1CN(c2ccc(N3CCOCC3)c(F)c2)C(=O)O1)C(=O)[C@@H](N)CCCN=C(N)N.Cl.Cl.Cl
MIC [1]: 4 µg/mL | MIC [2]: 8 µg/mL | MIC [3]: > 64 µg/mL | MIC [4]: 8 µg/mL | MIC [5]: 16 µg/mL | MIC [6]: 4 µg/mL | MIC [7]: > 64 µg/mL | MIC [8]: 16 µg/mL | MIC [9]: 16 µg/mL | MIC [10]: 16 µg/mL | MIC [11]: 16 µg/mL | MIC [12]: 8 µg/mL | MIC [13]: 4 µg/mL | MIC [14]: 16 µg/mL | MIC [15]: 16 µg/mL | MIC [16]: 8 µg/mL | MIC [17]: 8 µg/mL | MIC [18]: 8 µg/mL | MIC [19]: 16 µg/mL | MIC [20]: 2 µg/mL | MIC [21]: 16 µg/mL | MIC [22]: 8 µg/mL | MIC [23]: 8 µg/mL | MIC [24]: 16 µg/mL | MIC [25]: 8 µg/mL | MIC [26]: 4 µg/mL | solubility [27]: Soluble | MIC [28]: 16 µg/mL | MIC [29]: 32 µg/mL | MIC [30]: 4 µg/mL | MIC [31]: 8 µg/mL | MIC [32]: 4 µg/mL | MIC [33]: 4 µg/mL | MIC [34]: 64 µg/mL | MIC [35]: 4 µg/mL

CCCCCCCCCCCCCCCCCC[N+](C)(C)CC(=O)NC[C@H]1CN(c2ccc(N3CCOCC3)c(F)c2)C(=O)O1.[Cl-]
MIC [1]: 4 µg/mL | MIC [18]: 16 µg/mL | MIC [22]: > 128 µg/mL | solubility [27]: Soluble | MIC [31]: > 128 µg/mL

CCCCCCCCCN(C[C@H]1CN(c2ccc(N3CCOCC3)c(F)c2)C(=O)O1)C(=O)[C@@H](N)CCCCN.Cl.Cl
MIC [1]: 16 µg/mL | MIC [18]: 16 µg/mL | MIC [22]: 64 µg/mL | solubility [27]: Soluble | MIC [31]: 64 µg/mL

NC[C@H]1CN(c2ccc(N3CCOCC3)c(F)c2)C(=O)O1
MIC [1]: > 128 µg/mL | MIC [18]: > 128 µg/mL | MIC [22]: > 128 µg/mL | MIC [31]: > 128 µg/mL

CCCC[N+](C)(C)CC(=O)NC[C@H]1CN(c2ccc(N3CCOCC3)c(F)c2)C(=O)O1.[Cl-]
MIC [1]: > 128 µg/mL | MIC [18]: > 128 µg/mL | MIC [22]: > 128 µg/mL | solubility [27]: Soluble | MIC [31]: > 128 µg/mL

CCCCCCCCCN(C[C@H]1CN(c2ccc(N3CCOCC3)c(F)c2)C(=O)O1)C(=O)[C@@H](N)CCCN=C(N)N.Cl.Cl.Cl
MIC [1]: 16 µg/mL | MIC [18]: 32 µg/mL | MIC [22]: 64 µg/mL | solubility [27]: Soluble | MIC [31]: 64 µg/mL

CCCCCCCN(C[C@H]1CN(c2ccc(N3CCOCC3)c(F)c2)C(=O)O1)C(=O)[C@@H](N)CCCCN.Cl.Cl
MIC [1]: 128 µg/mL | MIC [18]: 128 µg/mL | MIC [22]: > 128 µg/mL | solubility [27]: Soluble | MIC [31]: > 128 µg/mL
